Reference: ChEMBL document CHEMBL5357042, “Discovery of imidazo[1,2-b]pyridazine-containing TAK1 kinase inhibitors with excellent activities against multiple myeloma” (RSC Med Chem, 2024)
Active and inactive are the calls of the source. The calls are words filed in the database; no cut-off is given here.

Legend:
[1] = target: T1, Mitogen-activated protein kinase kinase kinase 7 (Homo sapiens) (UniProt O43318); test: Inhibition of TAK1 (unknown origin) at 500 nM by ADP-Glo kinase assay
T1 sequence (whole entry): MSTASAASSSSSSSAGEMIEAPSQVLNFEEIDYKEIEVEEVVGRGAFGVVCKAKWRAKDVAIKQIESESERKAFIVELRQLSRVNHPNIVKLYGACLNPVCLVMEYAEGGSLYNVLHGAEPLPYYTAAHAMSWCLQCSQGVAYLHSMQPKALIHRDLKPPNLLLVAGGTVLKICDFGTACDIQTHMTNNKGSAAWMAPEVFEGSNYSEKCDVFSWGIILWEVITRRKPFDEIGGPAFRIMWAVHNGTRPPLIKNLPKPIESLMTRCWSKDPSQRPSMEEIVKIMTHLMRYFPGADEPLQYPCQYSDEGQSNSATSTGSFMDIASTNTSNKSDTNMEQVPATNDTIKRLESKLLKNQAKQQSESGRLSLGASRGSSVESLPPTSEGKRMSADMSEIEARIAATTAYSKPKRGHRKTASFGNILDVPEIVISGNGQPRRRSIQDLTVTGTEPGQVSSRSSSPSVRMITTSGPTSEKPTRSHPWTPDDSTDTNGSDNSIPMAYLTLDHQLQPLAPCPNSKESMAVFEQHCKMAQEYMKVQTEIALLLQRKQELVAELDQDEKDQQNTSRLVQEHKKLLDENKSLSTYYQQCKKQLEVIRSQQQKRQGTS

[2] = target: T1, Mitogen-activated protein kinase kinase kinase 7 (Homo sapiens); test: Inhibition of TAK1 (unknown origin) at 100 nM by ADP-Glo kinase assay
[3] = target: T1, Mitogen-activated protein kinase kinase kinase 7 (Homo sapiens); test: Inhibition of TAK1 (unknown origin) at 20 nM by ADP-Glo kinase assay
[4] = target: Mitogen-activated protein kinase kinase kinase 7 (Homo sapiens, UniProt O43318); test: Inhibition of human TAK1 using casein as substrate in presence of [gamma-33P]-ATP by radiometric hotspot kinase assay
MPC-11 = test: Cytotoxicity against mouse MPC-11 cells assessed as reduction in cell viability incubated for 72 hrs by CellTiter-Blue assay; format: functional
Method in brief: (§1)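 H929 (RPMI, 10% heat-inactivated FBS) or MPC-11 (DMEM, 10% FBS) cells, under 10 passages, 37 °C, 5% CO₂; 4–5 × 10³ cells/well seeded, 24 h, then compound at various concentrations for 72 h. CellTiter-Blue added for 3 h, fluorescence ex/em 560/590 nm. Normalized to DMSO-treated cells; triplicate, mean and standard deviation.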

NCI-H929 = test: Cytotoxicity against human NCI-H929 cells assessed as reduction in cell viability incubated for 72 hrs by CellTiter-Blue assay; format: functional; method in brief: as §1
[5] = target: Mitogen-activated protein kinase kinase kinase 7 (Mus musculus) (UniProt Q62073); test: Inhibition of TAK1 in mouse MPC-11 cells assessed as reduction in TAK1 phosphorylation at Ser412 residue at 0.1 to 0.5 uM incubated for 48 hrs by Western blot analysis; format: cell-based; conditions: dose 0.1-0.5 µM
Method in brief: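 MPC-11 cells (0.5–1 × 10⁶/well) seeded, treated after 24 h for 48 h; DMSO control. BCA protein quantitation, 10% SDS-PAGE, PVDF; pTAK1, TAK1, β-actin antibodies overnight 4 °C, HRP secondaries 2 h 24 °C, chemiluminescence. Bands quantified relative to actin; duplicates, mean and standard deviation.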

[6] = target: Mast/stem cell growth factor receptor Kit (Homo sapiens) (UniProt P10721); test: Inhibition of human wild type partial length c-Kit (545 to 952 residues) expressed in mammalian expression system at 50 to 500 nM by KinomeScan analysis; conditions: dose 50-500 nM
Mast/stem cell growth factor receptor Kit (Homo sapiens), sequence (P10721 whole entry, the tested form may be a part): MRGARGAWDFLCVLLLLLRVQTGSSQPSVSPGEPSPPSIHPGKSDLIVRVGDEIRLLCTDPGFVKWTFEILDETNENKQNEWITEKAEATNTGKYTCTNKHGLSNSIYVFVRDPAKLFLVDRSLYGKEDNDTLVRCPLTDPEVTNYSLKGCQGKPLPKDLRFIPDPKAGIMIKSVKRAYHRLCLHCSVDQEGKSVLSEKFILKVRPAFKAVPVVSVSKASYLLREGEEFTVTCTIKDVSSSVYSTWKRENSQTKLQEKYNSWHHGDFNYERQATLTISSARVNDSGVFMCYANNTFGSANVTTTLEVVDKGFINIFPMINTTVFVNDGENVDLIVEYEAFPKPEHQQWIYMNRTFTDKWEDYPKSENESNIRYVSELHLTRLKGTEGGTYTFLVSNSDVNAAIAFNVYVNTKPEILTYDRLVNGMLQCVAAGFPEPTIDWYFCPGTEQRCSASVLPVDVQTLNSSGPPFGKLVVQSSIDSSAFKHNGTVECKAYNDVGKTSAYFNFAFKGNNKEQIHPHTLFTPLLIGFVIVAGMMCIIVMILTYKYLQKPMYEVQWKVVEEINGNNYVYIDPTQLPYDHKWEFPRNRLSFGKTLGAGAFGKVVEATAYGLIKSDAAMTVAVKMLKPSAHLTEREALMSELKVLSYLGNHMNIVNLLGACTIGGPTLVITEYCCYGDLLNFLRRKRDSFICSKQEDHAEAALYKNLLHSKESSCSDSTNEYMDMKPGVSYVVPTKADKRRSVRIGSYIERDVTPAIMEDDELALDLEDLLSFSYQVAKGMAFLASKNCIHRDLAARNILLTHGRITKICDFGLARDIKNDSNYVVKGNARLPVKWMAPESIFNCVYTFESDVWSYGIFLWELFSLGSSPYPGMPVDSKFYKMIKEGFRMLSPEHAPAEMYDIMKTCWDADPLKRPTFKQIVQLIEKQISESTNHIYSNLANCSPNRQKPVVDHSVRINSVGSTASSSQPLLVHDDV

[7] = target: Tyrosine-protein kinase ZAP-70 (Homo sapiens) (UniProt P43403); test: Inhibition of human wild type partial length ZAP70 (20 to 299 residues) expressed in mammalian expression system at 50 to 500 nM by KinomeScan analysis; conditions: dose 50-500 nM
[8] = target: Tyrosine-protein kinase JAK2 (Homo sapiens) (UniProt O60674); test: Inhibition of human wild type partial length JAK2 (829 to 1132 residues) expressed in mammalian expression system at 50 to 500 nM by KinomeScan analysis; conditions: dose 50-500 nM
[9] = target: Proto-oncogene tyrosine-protein kinase receptor Ret (Homo sapiens) (UniProt P07949); test: Inhibition of human RET at 50 to 500 nM by KinomeScan analysis; conditions: dose 50-500 nM
Proto-oncogene tyrosine-protein kinase receptor Ret (Homo sapiens), sequence (P07949 whole entry, the tested form may be a part): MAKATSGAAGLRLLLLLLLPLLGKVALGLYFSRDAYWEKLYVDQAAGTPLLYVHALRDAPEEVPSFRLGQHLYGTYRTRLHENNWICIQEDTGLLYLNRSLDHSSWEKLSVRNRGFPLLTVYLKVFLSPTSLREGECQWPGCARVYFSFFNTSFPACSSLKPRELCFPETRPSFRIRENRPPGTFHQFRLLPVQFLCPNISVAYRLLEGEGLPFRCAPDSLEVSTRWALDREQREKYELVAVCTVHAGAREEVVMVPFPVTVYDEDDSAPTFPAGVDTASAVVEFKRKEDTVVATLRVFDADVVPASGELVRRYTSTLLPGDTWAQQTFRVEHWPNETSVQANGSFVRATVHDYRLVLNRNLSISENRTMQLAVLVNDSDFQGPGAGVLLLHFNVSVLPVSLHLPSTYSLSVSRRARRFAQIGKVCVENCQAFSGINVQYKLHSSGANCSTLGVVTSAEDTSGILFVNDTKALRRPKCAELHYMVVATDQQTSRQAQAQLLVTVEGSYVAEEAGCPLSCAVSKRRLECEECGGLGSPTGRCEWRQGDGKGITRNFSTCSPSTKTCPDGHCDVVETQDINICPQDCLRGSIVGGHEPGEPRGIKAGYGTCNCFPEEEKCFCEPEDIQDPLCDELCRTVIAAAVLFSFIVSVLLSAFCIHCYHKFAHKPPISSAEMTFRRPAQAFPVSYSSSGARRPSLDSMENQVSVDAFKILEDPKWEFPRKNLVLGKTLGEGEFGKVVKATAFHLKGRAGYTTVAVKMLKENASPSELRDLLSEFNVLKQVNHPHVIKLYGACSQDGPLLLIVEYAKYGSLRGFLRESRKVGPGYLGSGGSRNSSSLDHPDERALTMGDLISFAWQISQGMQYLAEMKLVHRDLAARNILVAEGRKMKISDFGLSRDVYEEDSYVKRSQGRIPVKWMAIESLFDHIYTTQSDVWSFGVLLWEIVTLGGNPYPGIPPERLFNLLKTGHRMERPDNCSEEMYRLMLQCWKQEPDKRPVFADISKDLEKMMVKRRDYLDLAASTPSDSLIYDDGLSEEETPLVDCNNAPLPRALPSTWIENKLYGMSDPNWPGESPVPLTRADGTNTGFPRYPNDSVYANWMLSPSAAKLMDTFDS

[10] = target: Vascular endothelial growth factor receptor 2 (Homo sapiens) (UniProt P35968); test: Inhibition of human wild type partial length VEGFR2 (787 to 1253 residues) expressed in mammalian expression system at 50 to 500 nM by KinomeScan analysis; conditions: dose 50-500 nM
[11] = target: Platelet-derived growth factor receptor alpha (Homo sapiens) (UniProt P16234); test: Inhibition of human wild type partial length PDGFRA (575 to 1002 residues) expressed in mammalian expression system at 50 to 500 nM by KinomeScan analysis; conditions: dose 50-500 nM
[12] = target: Platelet-derived growth factor receptor beta (Homo sapiens) (UniProt P09619); test: Inhibition of human wild type partial length PDGFRB (582 to 1009 residues) expressed in bacterial expression system at 50 to 500 nM by KinomeScan analysis; conditions: dose 50-500 nM
[13] = target: Fibroblast growth factor receptor 2 (Homo sapiens) (UniProt P21802); test: Inhibition of human wild type partial length FGFR2 (457 to 769 residues) expressed in bacterial expression system at 50 to 500 nM by KinomeScan analysis; conditions: dose 50-500 nM
Fibroblast growth factor receptor 2 (Homo sapiens), sequence (P21802 22-821 limits assumed): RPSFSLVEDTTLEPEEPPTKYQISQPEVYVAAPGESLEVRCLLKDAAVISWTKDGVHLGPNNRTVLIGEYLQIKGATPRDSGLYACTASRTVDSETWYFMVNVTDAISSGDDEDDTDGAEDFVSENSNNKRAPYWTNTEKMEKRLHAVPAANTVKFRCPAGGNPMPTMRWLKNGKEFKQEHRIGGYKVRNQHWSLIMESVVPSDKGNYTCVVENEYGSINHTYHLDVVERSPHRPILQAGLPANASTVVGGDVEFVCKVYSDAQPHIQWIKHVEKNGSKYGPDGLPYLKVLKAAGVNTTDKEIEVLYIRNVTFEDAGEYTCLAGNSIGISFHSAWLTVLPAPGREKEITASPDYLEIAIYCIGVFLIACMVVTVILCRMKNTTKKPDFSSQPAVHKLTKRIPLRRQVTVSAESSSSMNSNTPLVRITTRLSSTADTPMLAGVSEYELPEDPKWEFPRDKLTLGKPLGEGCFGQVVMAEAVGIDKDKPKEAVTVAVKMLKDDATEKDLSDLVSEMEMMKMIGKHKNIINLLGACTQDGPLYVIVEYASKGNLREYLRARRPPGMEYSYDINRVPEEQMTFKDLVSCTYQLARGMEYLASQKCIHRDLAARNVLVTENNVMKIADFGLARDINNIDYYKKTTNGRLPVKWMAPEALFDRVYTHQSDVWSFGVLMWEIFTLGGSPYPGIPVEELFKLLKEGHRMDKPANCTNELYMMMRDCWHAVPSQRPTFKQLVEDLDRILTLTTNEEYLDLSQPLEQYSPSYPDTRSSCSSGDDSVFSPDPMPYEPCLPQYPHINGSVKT

[14] = target: Fibroblast growth factor receptor 3 (Homo sapiens) (UniProt P22607); test: Inhibition of human wild type partial length FGFR3 (442 to 771 residues) expressed in bacterial expression system at 50 to 500 nM by KinomeScan analysis; conditions: dose 50-500 nM
[15] = target: Epidermal growth factor receptor (Homo sapiens) (UniProt P00533); test: Inhibition of human wild type partial length EGFR (669 to 1011 residues) expressed in bacterial expression system at 50 to 500 nM by KinomeScan analysis; conditions: dose 50-500 nM
Epidermal growth factor receptor (Homo sapiens), sequence (P00533 whole entry, the tested form may be a part): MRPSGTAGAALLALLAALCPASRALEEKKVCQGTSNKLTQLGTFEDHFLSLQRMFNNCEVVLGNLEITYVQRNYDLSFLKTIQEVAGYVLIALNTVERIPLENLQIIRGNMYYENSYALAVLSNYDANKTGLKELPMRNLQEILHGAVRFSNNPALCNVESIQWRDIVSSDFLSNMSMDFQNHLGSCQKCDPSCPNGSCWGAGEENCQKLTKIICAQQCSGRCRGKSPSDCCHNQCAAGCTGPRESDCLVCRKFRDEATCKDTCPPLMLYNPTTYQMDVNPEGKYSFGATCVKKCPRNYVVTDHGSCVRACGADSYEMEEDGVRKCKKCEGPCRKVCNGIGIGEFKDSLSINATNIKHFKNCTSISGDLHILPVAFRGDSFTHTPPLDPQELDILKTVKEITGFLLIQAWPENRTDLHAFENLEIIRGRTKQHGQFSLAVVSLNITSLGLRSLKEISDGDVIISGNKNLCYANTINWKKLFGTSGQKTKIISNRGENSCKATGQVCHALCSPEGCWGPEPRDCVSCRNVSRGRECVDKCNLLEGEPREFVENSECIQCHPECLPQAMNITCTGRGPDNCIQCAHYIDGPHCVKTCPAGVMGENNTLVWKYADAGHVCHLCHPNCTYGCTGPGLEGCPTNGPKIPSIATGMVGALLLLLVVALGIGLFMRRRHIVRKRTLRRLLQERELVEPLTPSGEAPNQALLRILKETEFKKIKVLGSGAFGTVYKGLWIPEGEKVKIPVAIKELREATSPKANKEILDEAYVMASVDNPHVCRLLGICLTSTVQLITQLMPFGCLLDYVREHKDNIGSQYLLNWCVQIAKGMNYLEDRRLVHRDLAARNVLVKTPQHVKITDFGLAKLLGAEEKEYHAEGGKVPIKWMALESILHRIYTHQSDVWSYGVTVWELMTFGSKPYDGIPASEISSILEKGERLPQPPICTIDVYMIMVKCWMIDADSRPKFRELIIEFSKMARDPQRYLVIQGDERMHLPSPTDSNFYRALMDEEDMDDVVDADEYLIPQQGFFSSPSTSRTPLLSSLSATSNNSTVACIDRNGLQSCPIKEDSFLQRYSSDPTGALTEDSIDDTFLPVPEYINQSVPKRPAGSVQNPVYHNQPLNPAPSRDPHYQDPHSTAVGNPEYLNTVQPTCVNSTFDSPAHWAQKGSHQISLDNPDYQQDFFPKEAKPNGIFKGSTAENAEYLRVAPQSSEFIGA

[16] = target: Serine/threonine-protein kinase B-raf (Homo sapiens) (UniProt P15056); test: Inhibition of human wild type partial length BRAF (429 to 741 residues) expressed in mammalian expression system at 50 to 500 nM by KinomeScan analysis; conditions: dose 50-500 nM
[17] = target: RAC-alpha serine/threonine-protein kinase (Homo sapiens) (UniProt P31749); test: Inhibition of human wild type partial length AKT1 expressed in bacterial expression system at 50 to 500 nM by KinomeScan analysis; conditions: dose 50-500 nM
RAC-alpha serine/threonine-protein kinase (Homo sapiens), sequence (P31749 whole entry): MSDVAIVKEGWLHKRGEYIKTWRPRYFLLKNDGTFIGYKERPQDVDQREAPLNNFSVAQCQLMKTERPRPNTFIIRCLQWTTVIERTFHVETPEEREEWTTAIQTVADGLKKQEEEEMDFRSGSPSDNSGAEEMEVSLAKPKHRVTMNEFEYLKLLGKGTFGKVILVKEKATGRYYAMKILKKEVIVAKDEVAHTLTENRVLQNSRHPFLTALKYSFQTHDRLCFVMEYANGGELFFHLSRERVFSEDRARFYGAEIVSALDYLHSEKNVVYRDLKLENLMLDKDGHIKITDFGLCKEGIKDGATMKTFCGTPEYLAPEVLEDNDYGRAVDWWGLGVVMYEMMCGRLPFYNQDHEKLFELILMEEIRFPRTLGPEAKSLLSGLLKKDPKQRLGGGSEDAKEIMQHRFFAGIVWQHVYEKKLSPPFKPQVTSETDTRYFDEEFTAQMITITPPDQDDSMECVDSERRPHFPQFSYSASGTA

[18] = target: RAC-beta serine/threonine-protein kinase (Homo sapiens) (UniProt P31751); test: Inhibition of human wild type partial length AKT2 expressed in bacterial expression system at 50 to 500 nM by KinomeScan analysis; conditions: dose 50-500 nM
RAC-beta serine/threonine-protein kinase (Homo sapiens), sequence (P31751 whole entry, the tested form may be a part): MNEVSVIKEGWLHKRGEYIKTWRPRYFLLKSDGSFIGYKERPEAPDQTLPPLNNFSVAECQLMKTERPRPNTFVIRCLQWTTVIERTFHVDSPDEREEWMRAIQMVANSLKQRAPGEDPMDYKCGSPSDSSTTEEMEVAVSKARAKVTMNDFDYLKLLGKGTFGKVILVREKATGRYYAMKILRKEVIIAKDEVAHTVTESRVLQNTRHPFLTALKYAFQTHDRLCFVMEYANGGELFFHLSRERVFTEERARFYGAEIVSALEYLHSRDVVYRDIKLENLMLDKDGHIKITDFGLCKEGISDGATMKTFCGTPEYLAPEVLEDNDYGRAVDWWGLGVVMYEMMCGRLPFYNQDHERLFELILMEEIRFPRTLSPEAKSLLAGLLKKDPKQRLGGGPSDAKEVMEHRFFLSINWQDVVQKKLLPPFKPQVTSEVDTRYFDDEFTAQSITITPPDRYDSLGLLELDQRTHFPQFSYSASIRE

[19] = target: Aurora kinase A (Homo sapiens) (UniProt O14965); test: Inhibition of human wild type partial length Aurora A (122 to 401 residues) expressed in mammalian expression system at 50 to 500 nM by KinomeScan analysis; conditions: dose 50-500 nM
[20] = target: Aurora kinase B (Homo sapiens) (UniProt Q96GD4); test: Inhibition of human wild type partial length Aurora B (25 to 303 residues) expressed in mammalian expression system at 50 to 500 nM by KinomeScan analysis; conditions: dose 50-500 nM
[21] = target: cAMP-dependent protein kinase catalytic subunit alpha (Homo sapiens) (UniProt P17612); test: Inhibition of human wild type partial length PKAC-alpha (10 to 351 residues) expressed in bacterial expression system at 50 to 500 nM by KinomeScan analysis; conditions: dose 50-500 nM

inhibition [1]: 100%
inhibition [2]: > 50%
inhibition [3]: > 50%
IC50 [4]: 55 nM
inhibition [5]: Active
inhibition [6]: Active
inhibition [7]: Active
inhibition [8]: Active
inhibition [9]: Active
inhibition [10]: Active
inhibition [11]: Active
inhibition [12]: Active
inhibition [13]: Active
inhibition [14]: Active
inhibition [15]: Active
inhibition [16]: Active
inhibition [17]: Active
inhibition [18]: Active
inhibition [19]: Active
inhibition [20]: Active
inhibition [21]: Active
SMILES: C[C@@H]1CN(c2ccc3ncc(-c4ccc5[nH]nc(C6CC6)c5c4)n3n2)C[C@H](C)O1
GI50 (MPC-11): 41 nM
GI50 (NCI-H929): 43 nM
